From ChEMBL document CHEMBL4152200, “Targeting the entrance channel of NNIBP: Discovery of diarylnicotinamide 1,4-disubstituted 1,2,3-triazoles as novel HIV-1 NNRTIs with high potency against wild-type and E138K mutant virus” (Eur J Med Chem, 2018)

Tests used:
[1] = test system: Human immunodeficiency virus 1; test: Antiviral activity against wild-type HIV-1 3B infected in human MT4 cells assessed as inhibition of viral replication after 5 days by MTT assay; assay type: functional, organism-based; conditions: Human immunodeficiency virus 1, 3B, MT4, 120 h
[2] = test system: Human immunodeficiency virus 1; test: Antiviral activity against HIV-1 RES056 harboring reverse transcriptase K103N/Y181C double mutant infected in human MT4 cells assessed as inhibition of viral replication after 5 days by MTT assay; assay type: functional, organism-based; conditions: Human immunodeficiency virus 1, RES056, MT4, 120 h
MT4 = test: (§1) Cytotoxicity against human MT4 cells assessed as decrease in cell viability after 5 days by MTT assay; assay type: cell-based; conditions: mt4, 120 h
Outline: (§2)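 Mock-infected MT-4 cells, exponentially growing, seeded with compound in culture medium without virus; run in parallel with the antiviral assay. Viability read spectrophotometrically by MTT reduction five days later.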

[3] = Selectivity index, ratio of CC50 for human MT4 cells to EC50 for wild-type HIV1 3B; assay type: toxicity; conditions: read-out: Ratio CC50/EC50
Outline: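 Wild-type HIV-1 IIIB at 100–300 CCID50 added to MT-4 cells with compound, with mock-infected wells in parallel. MTT viability was read at day 5. […] SI = CC50/EC50.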

[4] = test system: Human immunodeficiency virus 1; test: Antiviral activity against HIV1 harboring reverse transcriptase L100I mutant infected in human MT4 cells assessed as inhibition of viral replication after 5 days by MTT assay; assay type: functional, organism-based; conditions: Human immunodeficiency virus 1, MT4, 120 h
[5] = test system: Human immunodeficiency virus 1; test: Antiviral activity against HIV1 harboring reverse transcriptase K103N mutant infected in human MT4 cells assessed as inhibition of viral replication after 5 days by MTT assay; assay type: functional, organism-based; conditions: Human immunodeficiency virus 1, MT4, 120 h
[6] = test system: Human immunodeficiency virus 1; test: Antiviral activity against HIV1 harboring reverse transcriptase E138K mutant infected in human MT4 cells assessed as inhibition of viral replication after 5 days by MTT assay; assay type: functional, organism-based; conditions: Human immunodeficiency virus 1, MT4, 120 h
[7] = test system: Human immunodeficiency virus 1; test: Antiviral activity against HIV1 harboring reverse transcriptase Y181C mutant infected in human MT4 cells assessed as inhibition of viral replication after 5 days by MTT assay; assay type: functional, organism-based; conditions: Human immunodeficiency virus 1, MT4, 120 h
[8] = test system: Human immunodeficiency virus 1; test: Antiviral activity against HIV1 harboring reverse transcriptase Y188L mutant infected in human MT4 cells assessed as inhibition of viral replication after 5 days by MTT assay; assay type: functional, organism-based; conditions: Human immunodeficiency virus 1, MT4, 120 h
Outline: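 MT-4 cells in exponential growth, resuspended into wells holding HIV-1 stock (IIIB, RES056 K103N/Y181C, F227L/V106A, L100I, K103N, E138K, Y181C or Y188L) at 100–300 CCID₅₀, or into mock-infected wells. Viability read by MTT reduction to formazan, measured spectrophotometrically 5 days post-infection. EC₅₀ is the concentration giving 50% protection against virus-induced cytotoxicity.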

[9] = test system: Human immunodeficiency virus 1; test: Antiviral activity against HIV1 harboring reverse transcriptase F227L/V106A double mutant infected in human MT4 cells assessed as inhibition of viral replication after 5 days by MTT assay; assay type: functional, organism-based; conditions: Human immunodeficiency virus 1, MT4, 120 h
[10] = test system: Human immunodeficiency virus 1; test: Resistance factor, ratio of EC50 for HIV1 harboring reverse transcriptase L100I mutant to EC50 for wild-type HIV-1 3B; assay type: functional
Outline: (§3)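 Resistance fold is EC₅₀ against the mutant strain divided by EC₅₀ against WT IIIB. Both EC₅₀ values come from the 5-day MTT protection assay in MT-4 cells infected with 100–300 CCID₅₀ of virus.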

[11] = test system: Human immunodeficiency virus 1; test: Resistance factor, ratio of EC50 for HIV1 harboring reverse transcriptase K103N mutant to EC50 for wild-type HIV-1 3B; assay type: functional; outline: as §3
[12] = test system: Human immunodeficiency virus 1; test: Resistance factor, ratio of EC50 for HIV1 harboring reverse transcriptase E138K mutant to EC50 for wild-type HIV-1 3B; assay type: functional; outline: as §3
[13] = test system: Human immunodeficiency virus 1; test: Resistance factor, ratio of EC50 for HIV1 harboring reverse transcriptase Y181C mutant to EC50 for wild-type HIV-1 3B; assay type: functional; outline: as §3
[14] = test system: Human immunodeficiency virus 1; test: Resistance factor, ratio of EC50 for HIV1 harboring reverse transcriptase Y188L mutant to EC50 for wild-type HIV-1 3B; assay type: functional; outline: as §3
[15] = test system: Human immunodeficiency virus 1; test: Resistance factor, ratio of EC50 for HIV1 harboring reverse transcriptase F227L/V106A mutant to EC50 for wild-type HIV-1 3B; assay type: functional; outline: as §3
[16] = Selectivity index, ratio of CC50 for human MT4 cells to EC50 for HIV1 harboring reverse transcriptase L100I mutant; assay type: toxicity; conditions: read-out: Ratio CC50/EC50
Outline: (§4)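 SI is CC₅₀ divided by EC₅₀, both by MTT after 5 days in MT-4 cells. CC₅₀ comes from mock-infected cultures run in parallel and is the concentration reducing their viability by 50%. EC₅₀ comes from cultures infected with the given mutant strain at 100–300 CCID₅₀.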

[17] = Selectivity index, ratio of CC50 for human MT4 cells to EC50 for HIV1 harboring reverse transcriptase K103N mutant; assay type: toxicity; conditions: read-out: Ratio CC50/EC50; outline: as §4
[18] = Selectivity index, ratio of CC50 for human MT4 cells to EC50 for HIV1 harboring reverse transcriptase E138K mutant; assay type: toxicity; conditions: read-out: Ratio CC50/EC50; outline: as §4
[19] = Selectivity index, ratio of CC50 for human MT4 cells to EC50 for HIV1 harboring reverse transcriptase Y181C mutant; assay type: toxicity; conditions: read-out: Ratio CC50/EC50; outline: as §4
[20] = Selectivity index, ratio of CC50 for human MT4 cells to EC50 for HIV1 harboring reverse transcriptase Y188L mutant; assay type: toxicity; conditions: read-out: Ratio CC50/EC50; outline: as §4
[21] = Selectivity index, ratio of CC50 for human MT4 cells to EC50 for HIV1 harboring reverse transcriptase F227L/V106A mutant; assay type: toxicity; conditions: read-out: Ratio CC50/EC50; outline: as §4
[22] = test system: Human immunodeficiency virus 1; test: Antiviral activity against wild-type HIV-1 NL4-3 infected in human TZM-bl cells assessed as inhibition of viral replication after 2 days by bright Glo-luciferase reporter gene assay; assay type: functional, organism-based; conditions: Human immunodeficiency virus 1, NL4-3, TZM-bl, 48 h
Outline: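 TZM-bl cells infected with 800 TCID₅₀ of NL4-3 in the presence of a range of compound concentrations; single-round infection. After 2 days medium removed, Bright-Glo added and luminescence read. EC₅₀ is the concentration giving a 50% fall in relative light units relative to virus-control wells. Mean ± SD from at least triplicate.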

TZM = test: Cytotoxicity against human TZM-bl cells by CytoTox-Glo reagent-based assay; assay type: cell-based
Outline: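 TZM-bl cells exposed to compound at various concentrations. Cytotoxicity measured by CytoTox-Glo assay.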

[23] = Selectivity index, ratio of CC50 for human TZM-bl cells to EC50 for wild-type HIV-1 NL4-3 infected in human TZM-bl cells; assay type: toxicity, cell-based; conditions: read-out: Ratio CC50/EC50
Outline: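 SI is CC₅₀ divided by EC₅₀ in TZM-bl cells. CC₅₀ from CytoTox-Glo assay, averaged from two independent tests. EC₅₀ from single-round infection with 800 TCID₅₀ NL4-3, luciferase luminescence read at 2 days and expressed relative to virus controls.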

[24] = molecular target: Human immunodeficiency virus type 1 reverse transcriptase (Human immunodeficiency virus 1, UniProt Q72547); test: Inhibition of wild-type HIV1 reverse transcriptase assessed as decrease in digoxigenin and biotin-dUTP incorporation in to DNA using poly(A)/oligo(dT)15 as template/primer after 1 hr by ELISA
Outline: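 Kit ELISA on wild-type HIV-1 RT with poly(A)·oligo(dT)15 as template/primer and digoxigenin- and biotin-labelled dUTP. Incorporated label detected with peroxidase-conjugated anti-digoxigenin antibody and ABTS substrate. IC₅₀ is the concentration inhibiting biotin-dUTP incorporation by 50%.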

[25] = as §1; assay type: cell-based; conditions: MT4 cells; outline: as §2

Row | SMILES | EC50 [1] [nM] | EC50 [2] [nM] | CC50 (MT4) [nM] | EC50 [4] [nM] | EC50 [5] [nM] | EC50 [6] [nM] | EC50 [7] [nM] | EC50 [8] [nM] | EC50 [9] [nM] | Ratio EC50 [10] | Ratio EC50 [11] | Ratio EC50 [12] | Ratio EC50 [13] | Ratio EC50 [14] | Ratio EC50 [15] | selectivity ratio [16] | selectivity ratio [17] | selectivity ratio [18] | selectivity ratio [19] | selectivity ratio [20] | also measured
1 | Cc1cc(C)c(Oc2cc(Nc3ccc(C#N)cc3)ncc2C(=O)NCc2cn(CC(=O)N3CCCC3)nn2)c(C)c1 | 20 | 1430 | 58100 | 960 | 270 | 14 | 85 | 1480 | 240 | 48 | 13.5 | 0.7 | 4.3 | 74 | 12 | 60 | 214 | 4190 | 686 | 39 | selectivity ratio [3]: 2900; selectivity ratio [21]: 245; EC50 [22]: 24 nM; CC50 (TZM): > 221000 nM; selectivity ratio [23]: > 9.2; IC50 [24]: 2700 nM
2 | Cc1cc(C)c(Oc2cc(Nc3ccc(C#N)cc3)ncc2C(=O)NCc2cn(CC(=O)N3CCOCC3)nn2)c(C)c1 | 20 | 15700 | 181000 | 6130 | 380 | 27 | 240 | 7160 | 610 | 306.5 | 19 | 1.4 | 12 | 358 | 30.5 | 30 | 473 | 6800 | 761 | 25 | selectivity ratio [21]: 297; EC50 [22]: 20 nM; CC50 (TZM): > 215000 nM; selectivity ratio [23]: > 10.8; IC50 [24]: 1570 nM
3 | Cc1ccnc2c1NC(=O)c1cccnc1N2C1CC1 [NEVIRAPINE] | 260 | > 15000 | – | – | – | – | – | – | – | – | – | – | – | – | – | – | – | – | – | – | CC50 at 120 h [25]: > 15000 nM
4 | O=C1Nc2ccc(Cl)cc2[C@@](C#CC2CC2)(C(F)(F)F)O1 [EFAVIRENZ] | – | – | – | – | – | – | – | – | – | – | – | – | – | – | – | – | – | – | – | – | CC50 at 120 h [25]: > 6340 nM
